# Source: PubChem (Broad Institute)
# CaV13 FRET inh – Primary screen for inhibitors of IQ motif and Ca2+-dependent inactivation inhibitor domain binding in CACNA1D, Förster resonance energy transfer in living cells, …. HEK cells, CFP/YFP FRET ICDI-IQ, plate reader, 10 min; percent FRET-ratio fall versus neutral wells. inhibition, % at 12.3 µM. hit rate 0.098% among 340,000;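 active = mean replicate inhibition of at least 30% and at least 1% of replicates passing that level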;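 also: 0% = median of the neutral control wells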
# PvdQ inh – P. aeruginosa PvdQ acylase inhibition | purified PvdQ acylase, fluorescence plate reader | inhibition, % at 10 µM | hit rate 0.063% among 340,000 | AID 488965; in the data active = inhibition above about 30%, passing the limit was not always enough;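 also: 0% = vehicle neutral wells and 100% = reference inhibitor wells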
# PfHsp90 set2 – growth inhibition of yeast expressing Plasmodium Hsp90. S. cerevisiae expressing PfHsp90, BacTiter-Glo ATP, 48 h; yeast lacking PDR1 and PDR3 efflux regulators. inhibition, % at 9.4 µM. hit rate 0.32% among 310,000. AID 504621;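 active = every replicate shows inhibition above about 80%, whatever the replicate mean, limit read from the data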;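 also: 0% = DMSO neutral controls and 100% = 20 µM radicicol positive controls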
# N-glyco inh – blocks N-linked glycosylation in D54 reporter cells; D54 ERlucT glycosylation luciferase reporter, 24 h; percent of 100 nM tunicamycin response; reporter increase, % at 12.5 µM; hit rate 0.23% among 360,000;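 active = mean luciferase reporter signal, scaled so untreated is 0 and the glycosylation-blocking control 100, at or above a set limit in every replicate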;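 also: luciferase carries N-glycosylation sites so blocking glycosylation raises the light; 0% = median of neutral control wells and 100% = median of 100 nM tunicamycin wells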
# T cruzi inh – blocks replication of Trypanosoma cruzi | T. cruzi beta-gal in NIH3T3, luminescence, 90 h | inhibition, % (no concentration beside the values) | AID 1885 | hit rate 1.4% among 300,000;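 active = mean inhibition across valid replicates above about 55%, limit read from the data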;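 also: signal also drops with host cell toxicity which is not excluded here; 0% = plate median of DMSO wells and 100% = zero luminescence signal; higher percent means less beta-gal luminescence so fewer parasites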
#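 Incubation – ≥90 h infection period, 3 h prior cell attachment · System – NIH/3T3 fibroblasts plus reporter T. cruzi · Doses – compound pinned at 50 nL/well, DMSO · Read-out basis – percent inhibition of parasite-derived β-gal signal · Signal – luminescent β-galactosidase signal after 60 min lysis · Also added – 5000 T. cruzi trypomastigotes/well · Medium – Low-serum DMEM with 2% FBS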
# HSF1 activator – increases HSF-1 driven luciferase reporter signal. NIH3T3-HGL HSF-1 luciferase reporter, MG132, 8 h; 100% = twice DMSO control signal. activation, % at 9 µM. hit rate 1.7% among 300,000. AID 504408;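 active = mean replicate activation of at least 50% with a set share of replicates each reaching 50%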;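 also: 0% = median of the neutral control wells and 100% = twice that signal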
# Active calls of the source: *; ? = inconclusive; . = no result shown. Sampled rows, rich in hits. Any-hit rate of the full collection: about 3%.
SMILES,CaV13 FRET inh,PvdQ inh,PfHsp90 set2,N-glyco inh,T cruzi inh,HSF1 activator
Cc1ccc(CC2SC(=Nc3ccccc3)N(c3ccccc3)C2=O)cc1 (stereo not given),-6.1,-9.5,-37.4,-3.4,7.3,59.2*
O=C(NC1CCCCC1)C(c1cccs1)N(C(=O)Cc1c[nH]c2ccccc12)c1ccc(F)cc1 (stereo not given),-5.3,7.4,-32.5,0.7,57.0*,51.3*
COc1ccc(OC)c(Nc2nc3ccc(C)cc3n3cnnc23)c1,-20.8,-25.7,-6.8,4.5,24.4,74.2*
Cc1cc(OCCCCn2ccnc2)cc(C)c1Cl,-6.6,-15.0,-7.6,-2.1,68.6*,.
c1ccc(COc2cccc(CNCc3cccnc3)c2)cc1,-2.7,0.6,-15.8,-0.4,61.5*,6.8
Cc1cc(N2CCN(C(=O)c3ccco3)CC2)n2ncc(-c3ccccc3)c2n1,-1.1,3.4,124.2*,-3.2,15.1,22.6
O=c1[nH]c(=O)c2cc([N+](=O)[O-])cc([N+](=O)[O-])c2[nH]1,-6.3,-1.2,-36.1,0.4,71.8*,11.6
CCN(CC)S(=O)(=O)c1cccc(C(=O)N/N=C(\C)c2ccc(O)cc2O)c1,-6.6,-4.5,.,-14.9,64.2*,0.1
Cc1cc(C)nc(NC(=S)Nc2ccccc2)n1,-19.4,-13.7,10.9,0.7,-21.0,51.4*
CCOc1ccc(S(=O)(=O)N2CCC(C(=O)Nc3ccccc3N3CCCC3)CC2)cc1,-3.1,.,.,2.2,.,.
C=C(C)C(=O)N1CCN(C(=O)C(=C)C)c2ccccc21,-5.2,-7.7,-28.7,1.7,.,.
CCOC(=O)c1cc2c(s1)-c1c(C)cccc1OC2,-3.9,68.2*,-1.4,1.1,-10.9,45.6
CCn1c(=N)n(CC(=O)C23CC4CC(CC(C4)C2)C3)c2ccccc21,.,-11.4,7.1,-3.3,57.6*,-3.0
O=C1NC[C@H](Cc2ccccc2)N(CC2CCN(CCC34CC5CC(CC(C5)C3)C4)CC2)C1=O,.,8.2,-2.4,1.9,.,.
Cc1ccc(C)c(NC(=O)CN(C)C(=O)c2ccc(COc3ccccc3)cc2)c1,-0.1,.,.,-3.3,.,.
O=C(CSCc1ccccc1)N/N=C/c1ccccc1OCc1ccccc1,-9.7,-11.7,-0.4,-2.8,-8.8,-2.3
CC[C@]12C(=O)N(C)C[C@H]([C@@H]3C(=O)N(C)C(=O)[C@@H]31)N2C(=O)c1ccccc1,-5.5,12.6,-2.4,1.2,.,.
C=C1CCC[C@]2(C)C[C@H]3OC(=O)C(CN4CCCCC4CO)[C@H]3CC12 (stereo not given in full),-18.5,-16.5,-20.6,-12.3,-66.4,?
COc1ccc(C(=O)/C=C/Nc2ccccn2)c(OC)c1,-5.5,.,.,-7.6,-5.8,74.0*
O=C(Nc1ccc(S(=O)(=O)N2CCCC2)cc1)c1ccc([N+](=O)[O-])o1,.,-2.4,-9.0,15.3,.,.
O=[N+]([O-])c1cccnc1Sc1ccc(Cl)cc1,-17.6,47.2*,-0.9,-0.7,1.8,27.1
COc1cc(F)ccc1-c1csc(C(NC(C)=O)c2ccc(F)c(F)c2)n1 (stereo not given),-11.2,.,.,42.2*,.,.
CSc1ccc(S(=O)(=O)NCC(=O)OCC(=O)N(C)Cc2ccccc2)cc1[N+](=O)[O-],-15.3,-6.3,.,1.0,-6.5,-2.6
COc1ccc(CN(Cc2cccnc2)S(=O)(=O)c2ccc(-n3cnnn3)c(C)c2)cc1OC,-5.8,6.6,-0.4,-0.4,78.2*,-22.8
O=C(Cc1cccs1)N/N=C/C(Br)=C/c1ccccc1,-8.2,-2.1,-5.1,4.1,-4.4,105.7*
CCN(CC)CCN(C(=O)C1=COCCO1)c1nc2cc3c(cc2s1)OCO3,-5.2,-8.8,7.7,2.7,42.6,23.3
CC(=O)C1=C(C)N(Cc2ccc(F)cc2)C(=S)NC1c1cccc(F)c1 (stereo not given),-2.9,.,.,.,.,.
CCc1ccc(OCCCCN(C)Cc2ccccc2)cc1,-5.9,17.0,-6.9,-2.6,55.0*,10.8
CC1(c2nnnn2Cc2ccccc2)CCC(=O)N1CCCn1ccnc1 (stereo not given),-6.5,.,.,.,.,.
